Screening results: PubChem BioAssay, Johns Hopkins Ion Channel Center
KCNQ1 act = potentiates or activates the human KCNQ1 potassium channel; 310,000 compounds, 0.35% hits; B-score at 10 µM; CHO-K1 KCNQ1, thallium flux FluxOR fluorescence; stronger effect = higher value;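 active means fluorescence ratio B-score, a plate-corrected score, at least three library SD, with initial intensity B-score within 5 SD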
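Schedule – 37 °C overnight plating, 90-min dark dye load, 20-min compound pretreatment · System – stable KCNQ1 CHO-K1 line · Probe or stimulus – thallium- and potassium-containing depolarizing buffer · Measured by – kinetic FluxOR fluorescence, 10 s baseline plus 110 s post-stimulus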
Kir21 block = Kir2.1 (mouse) channel inhibition; P35561; HEK293-Kir2.1, FluxOR thallium flux fluorescence; stronger effect = lower value; B-score at 10 µM; 310,000 compounds, 0.85% hits;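 active means fluorescence ratio B-score at or below minus 3 SD of library scores, with starting-brightness B-score within 2 SD, cut at about -4.2 in these data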;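 further: channel flux triggered by added potassium and thallium sulfate stimulus; B-score of peak minus minimum fluorescence over baseline after thallium stimulus; more negative B-score means stronger Kir2.1 block with less thallium influx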
hERG rescue = hERG (human) protection from proarrhythmic block | CHO-hERG, FluxOR thallium flux, dofetilide IC70 present | activation (rescue from dofetilide block), less the hit threshold, % at 10 µM | 310,000 compounds, 0.51% hits;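 active means activation above the mean of controls blocked by dofetilide plus 5 SD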;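 further: thallium influx through hERG after potassium depolarization seen as dye fluorescence rise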
KCNQ1 inh = inhibitors of human KCNQ1 potassium channel; P51787; CHO-K1 KCNQ1, FluxOR thallium flux fluorescence; stronger effect = higher value; B-score at 10 µM; 310,000 compounds, 1.3% hits; AID 2642;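 active means compounds whose thallium flux B-score, printed positive for inhibition, exceeds three library SD while starting fluorescence stays within three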;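 further: channel opened by potassium depolarization with thallium stimulus after 20 min compound exposure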
KCNK3 block = human KCNK3 channel inhibition, primary screen; B-score at 10 µM; AID 602410; 340,000 compounds, 0.84% hits; O14649; CHO-KCNK3 thallium flux, FluxOR fluorescence; stronger effect = lower value;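 active means B-score under library mean minus 4 SD, starting fluorescence ratio at most library mean plus 5 SD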;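 further: more negative B-score means stronger inhibition of thallium flux through KCNK3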
Target sequence (O14649 whole entry, looked up): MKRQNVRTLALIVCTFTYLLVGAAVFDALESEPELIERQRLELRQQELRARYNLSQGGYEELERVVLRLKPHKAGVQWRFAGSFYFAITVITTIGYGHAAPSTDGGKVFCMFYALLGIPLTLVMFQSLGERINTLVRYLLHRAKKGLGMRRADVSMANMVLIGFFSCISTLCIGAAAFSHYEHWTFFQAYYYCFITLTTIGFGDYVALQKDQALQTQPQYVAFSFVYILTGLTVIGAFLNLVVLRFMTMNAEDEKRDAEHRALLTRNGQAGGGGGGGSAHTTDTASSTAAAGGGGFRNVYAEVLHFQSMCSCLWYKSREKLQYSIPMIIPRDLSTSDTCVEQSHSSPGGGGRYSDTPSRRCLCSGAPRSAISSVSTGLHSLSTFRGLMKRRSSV
KCNK9 inh = human KCNK9 channel inhibition; Q9NPC2; HEK293 KCNK9, FluxOR thallium flux fluorescence; stronger effect = lower value; B-score at 10 µM; 310,000 compounds, 1.2% hits;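 active means ratio B-score over 3 SD below the library mean, with starting fluorescence within 5 SD of its mean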;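 further: negative B-score means less thallium flux so channel inhibition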
Each line names hits and unclear results; the compound was inactive in the other large screens; ! = a repeat was not active. Sampled rows, rich in hits. Any-hit rate of the full collection: about 3.7%.

Cc1cccc(NC(=S)NCC(c2ccccc2)N(C)C)c1 (configuration not stated)	none
COc1ccc(CNC(=O)C2Cc3cc(S(=O)(=O)N4CCCC4)ccc3N2C(C)=O)c(OC)c1 (configuration not stated)	none
CC(C)CNC(=S)NC(=O)c1ccc(Cl)cc1Cl	KCNQ1 act 10
N#Cc1c(NC(=O)CSc2ccccn2)oc(-c2ccccc2)c1-c1ccccc1	KCNQ1 inh 7
Cc1ccc(-n2c(C)cc(C3N=C(N)Nc4nc5ccccc5n43)c2C)c(C)c1 (configuration not stated)	KCNK9 inh -7.53
NC(=O)C[n+]1cccc(CNC(=O)c2ccc(OC(F)F)cc2)c1	hERG rescue 4.6
O=C(NCc1ccco1)/C(=C/c1ccccc1F)NC(=O)c1ccccc1	none
Cc1ccc(C(=O)Cc2ccccc2)c(O)c1	none (no result: KCNQ1 act, Kir21 block, hERG rescue, KCNQ1 inh, KCNK9 inh)
CCOP(=O)(OCC)C(NCc1ccccc1)c1ccc(Br)cc1 (configuration not stated)	Kir21 block -4.3
Cc1ccc(Cl)c(OCC(=O)NCC(c2cccs2)N2CCOCC2)c1 (configuration not stated)	Kir21 block -7.8
Cc1ccc(C2SCCN2C(=O)c2ccc([N+](=O)[O-])cc2)cc1 (configuration not stated)	Kir21 block -6.53
CC(C)(C)OC(=O)N[C@@H](Cc1ccccc1)c1nnc(S(=O)(=O)Cc2cccc(F)c2)o1	none (no result: KCNK3 block)
Cc1ccc(N2CC(C(=O)Nc3cccnc3)CC2=O)cc1C (configuration not stated)	none
CCOC(=O)c1c(-c2ccc(C)o2)csc1N	none
CC1CCCC(NC(=S)NC(=O)c2ccccc2Br)C1C (configuration not stated)	KCNQ1 act 8, hERG rescue 7.2
Cc1ccc(NC(=S)NCc2ccc(Cl)cc2)c(OC(F)F)c1	none
CCCC1=NN(C(=O)C(=O)Nc2ccc(Br)cc2)C(O)(C(F)(F)F)C1 (configuration not stated)	none
Cc1c(N=Cc2cc(Br)cc(Br)c2O)cccc1C(=O)O	KCNQ1 act 10
CCSc1ccccc1C(=O)Nc1ccc(S(=O)(=O)NC(C)=O)cc1	none
CC(C)(C)C(=O)Nc1cccc(OC(F)(F)C(F)Cl)c1 (configuration not stated)	KCNK9 inh -7
COc1ccccc1CNCC(=O)Nc1ccccc1-n1cccc1	Kir21 block -4.54
O=C(N/N=C/c1ccc(Sc2ccccn2)o1)c1cc2ccccc2cc1O	KCNQ1 act 18
O=[N+]([O-])c1ccc(N/N=C2\CC3CC=CC23)c([N+](=O)[O-])c1 (configuration not stated)	KCNQ1 inh 9
CCOc1ccccc1N1CCN(C2=C(NS(=O)(=O)c3cccs3)C(=O)c3ccccc3C2=O)CC1	KCNK9 inh -6.6
CN1CCN(c2cc(N3CCc4ccccc4C3)c(F)cc2[N+](=O)[O-])CC1	Kir21 block -4.7
CCOc1cc(/C=C2\SC(=Nc3ccccc3)N(c3ccccc3)C2=O)ccc1OCC(=O)O	none
CC(C)(C)NC(=O)CC(c1ccccc1)c1ccccc1O (configuration not stated)	none
O=C(/C=C/c1ccc(F)cc1)c1ccccc1Br	none
COc1ccc2c(c1)sc(N)[n+]2Cc1cc(C)cc2cccnc12	Kir21 block -4.53
COc1ccc(C(=O)N/N=C/c2sc(N3CCOCC3)nc2-c2ccccc2)cc1OC	none
COc1ccc(OCCNC(=O)Nc2cc(F)c(F)cc2Cl)cc1	none
O=S(=O)(c1ccccc1)c1nc(-c2cccs2)oc1NCCCn1ccnc1	none
COC(=O)CSc1nc2c(c(-c3ccco3)c1C#N)CCCC2	none
CC1=NN(S(=O)(=O)c2ccc(Cl)cc2Cl)C(=O)c2ccccc2O1	Kir21 block -4.8
O=C(Nc1ncc([N+](=O)[O-])s1)c1cccs1	KCNQ1 inh 6!
CN(c1ccccc1)P(=O)(N(C)c1ccccc1)N(C)c1ccccc1	Kir21 block -5.47
COC(=O)c1ccc(N2CC3CNC(=O)C2(C(=O)OC)N3C)cc1 (configuration not stated)	none (no result: KCNQ1 act, Kir21 block, hERG rescue, KCNQ1 inh, KCNK9 inh)
Cc1c(C(Nc2ccccn2)c2ccc(Cl)cc2)c(=O)n(-c2ccccc2)n1C (configuration not stated)	KCNK9 inh -6.62
CN1/C(=C\C=[N+](C)c2ccccc2)C(C)(C)c2ccccc21	KCNQ1 inh 8
